Here are results for 25 compounds from ChEMBL document CHEMBL2062428, “Cyclooxygenase-1-selective inhibitors based on the (E)-2'-des-methyl-sulindac sulfide scaffold” (J Med Chem, 2012).

Assay [1] concerns the target T1, Prostaglandin G/H synthase 1 (Ovis aries) (UniProt P05979).
T1 sequence (whole entry): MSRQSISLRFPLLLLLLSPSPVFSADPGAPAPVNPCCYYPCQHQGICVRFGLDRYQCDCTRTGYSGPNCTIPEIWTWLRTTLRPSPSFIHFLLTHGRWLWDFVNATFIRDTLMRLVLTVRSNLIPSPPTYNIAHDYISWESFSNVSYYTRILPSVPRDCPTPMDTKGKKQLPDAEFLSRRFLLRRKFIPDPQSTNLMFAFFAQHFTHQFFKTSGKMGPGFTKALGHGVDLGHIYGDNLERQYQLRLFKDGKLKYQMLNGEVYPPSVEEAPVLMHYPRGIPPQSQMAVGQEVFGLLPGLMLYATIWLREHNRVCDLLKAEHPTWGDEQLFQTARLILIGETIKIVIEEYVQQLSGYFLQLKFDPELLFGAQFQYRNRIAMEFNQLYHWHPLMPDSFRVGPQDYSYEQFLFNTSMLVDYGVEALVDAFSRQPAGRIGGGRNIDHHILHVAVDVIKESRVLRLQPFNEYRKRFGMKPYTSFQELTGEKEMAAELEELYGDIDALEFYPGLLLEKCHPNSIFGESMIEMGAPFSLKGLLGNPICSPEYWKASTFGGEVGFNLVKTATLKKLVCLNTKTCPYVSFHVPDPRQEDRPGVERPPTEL
As to the kind of experiment: Inhibition of ovine COX-1 using [14C] arachidonic acid as substrate at 25 uM preincubated for 17 mins before substrate addition measured after 3 mins by thin-layer chromatographic analysis.

For assay [2], the system named is OVCAR-3. As to the kind of experiment: Cytotoxicity against human OVCAR3 cells after 2 days by WST1 assay. As to conditions: OVCAR-3, 48 h. Type of assay: functional, cell-based. In a few lines: (§1)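 Viability of human ovarian carcinoma NIH-OVCAR-3 cells, which express COX-1 but no detectable COX-2, after a 2-day compound treatment. Concentrations up to 250 μM tested. EC50 for growth inhibition derived from concentration–response curves.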
For orientation: Tetrazolium assays rely on reduction of a dye to a coloured formazan, in cell work by metabolically active cells.

The target in assay [3] is T1, Prostaglandin G/H synthase 1 (Ovis aries). Description: Inhibition of ovine COX-1 using [14C] arachidonic acid as substrate at 4 uM preincubated for 17 mins before substrate addition measured after 3 mins by thin-layer chromatographic analysis. Summed up:
(§2)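 Purified ovine COX-1 or murine COX-2 preincubated with a single 4 μM inhibitor concentration for 17 min. […] Reaction quenched; radioactive products extracted and quantified. Mean ± SEM of two experiments.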

In assay [4] the target is T2, Prostaglandin G/H synthase 1 (Ovis aries, UniProt P05979).
T2 sequence (P05979 whole entry): T1 sequence (whole entry)
As to the kind of experiment: Inhibition of ovine COX-1 using [14C] arachidonic acid as substrate preincubated for 17 mins before substrate addition measured after 3 mins by thin-layer chromatographic analysis.

The target in assay [5] is T3, Prostaglandin G/H synthase 2 (Mus musculus) (UniProt Q05769).
T3 sequence (whole entry): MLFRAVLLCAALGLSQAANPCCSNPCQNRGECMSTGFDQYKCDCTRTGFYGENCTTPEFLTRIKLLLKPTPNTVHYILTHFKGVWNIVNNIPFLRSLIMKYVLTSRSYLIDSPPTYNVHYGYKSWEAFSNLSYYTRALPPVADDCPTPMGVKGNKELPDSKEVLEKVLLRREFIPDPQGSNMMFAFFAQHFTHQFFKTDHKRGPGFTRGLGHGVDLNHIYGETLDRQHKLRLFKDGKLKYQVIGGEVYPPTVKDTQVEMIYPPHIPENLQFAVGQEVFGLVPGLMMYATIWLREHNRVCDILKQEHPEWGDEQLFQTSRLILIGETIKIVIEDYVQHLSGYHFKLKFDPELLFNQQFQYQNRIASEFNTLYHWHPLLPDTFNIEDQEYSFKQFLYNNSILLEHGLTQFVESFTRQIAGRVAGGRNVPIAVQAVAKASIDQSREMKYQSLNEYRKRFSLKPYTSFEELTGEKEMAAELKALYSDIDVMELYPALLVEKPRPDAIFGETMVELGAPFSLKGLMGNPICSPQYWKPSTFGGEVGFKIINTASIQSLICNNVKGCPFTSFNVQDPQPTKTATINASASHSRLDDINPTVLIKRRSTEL
Description: Inhibition of mouse COX-2 using [14C] arachidonic acid as substrate at 4 uM preincubated for 17 mins before substrate addition measured after 3 mins by thin-layer chromatographic analysis. In a few lines:
as §2

The target in assay [6] is T4, Prostaglandin G/H synthase 2 (Homo sapiens) (UniProt P35354).
T4 sequence (whole entry): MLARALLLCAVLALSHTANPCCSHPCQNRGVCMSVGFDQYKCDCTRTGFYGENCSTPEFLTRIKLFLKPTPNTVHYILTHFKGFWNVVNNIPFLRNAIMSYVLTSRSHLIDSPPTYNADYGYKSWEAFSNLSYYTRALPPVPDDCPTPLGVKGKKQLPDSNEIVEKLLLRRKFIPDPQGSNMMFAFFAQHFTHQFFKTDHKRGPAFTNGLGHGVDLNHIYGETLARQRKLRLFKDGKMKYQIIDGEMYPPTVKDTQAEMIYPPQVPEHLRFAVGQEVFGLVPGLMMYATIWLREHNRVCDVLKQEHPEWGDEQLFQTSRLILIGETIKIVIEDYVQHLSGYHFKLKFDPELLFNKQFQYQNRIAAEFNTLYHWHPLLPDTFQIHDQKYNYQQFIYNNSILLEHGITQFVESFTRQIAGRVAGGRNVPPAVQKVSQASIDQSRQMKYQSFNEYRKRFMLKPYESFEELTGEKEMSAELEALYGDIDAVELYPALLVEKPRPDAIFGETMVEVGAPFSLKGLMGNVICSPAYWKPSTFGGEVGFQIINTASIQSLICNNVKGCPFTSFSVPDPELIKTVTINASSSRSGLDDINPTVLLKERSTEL
Description: Inhibition of COX-2 in human HNSCC 1483 cells using [14C] arachidonic acid as substrate at 5 uM preincubated for 30 mins before substrate addition measured after 30 mins. The format is cell-based.

The test system of the next assay is MDA-MB-231. As to the kind of experiment: Cytotoxicity against human MDA-MB-231 cells after 48 hrs by WST1 assay. Type of assay: functional, cell-based. As to conditions: MDA-MB-231, 48 h.
For assay [7], the system named is OVCAR-3. As to the kind of experiment: Cytotoxicity against human OVCAR3 cells growth inhibition up to 250 uM after 2 days by WST1 assay. Type of assay: functional, cell-based. In a few lines:
as §1

For assay [8], the target named is T5, Prostaglandin G/H synthase 2 (Mus musculus, UniProt Q05769).
T5 sequence (Q05769 whole entry): T3 sequence (whole entry)
Description: Inhibition of mouse COX-2 using [14C] arachidonic acid as substrate preincubated for 17 mins before substrate addition measured after 3 mins by thin-layer chromatographic analysis.

pEC50, pIC50: −log10 of the molar value. Calls of active or inactive are those of the source. The calls are words filed in the database; no cut-off is given here.

Consider `COc1ccc2c(c1)C(CC(=O)O)=C/C2=C\c1ccc(SC)cc1`, for which the inhibition in [1] amounted to 19%.

Compound `CC1=C(CC(=O)O)c2cc(F)ccc2/C1=C/c1ccc([S+](C)[O-])cc1` (configuration not stated) [SULINDAC SULFOXIDE] gave a pEC50 in the assay with OVCAR-3 [2] of 3.68.

Take `CCOC(=O)CC1=C/C(=C\c2ccc(-c3ccccc3)cc2)c2ccc(F)cc21`: the inhibition in [3] is 64%; in assay [5], 28%. The compound further gave a pIC50 in [4] of 5.96.

Consider `CSc1ccc(/C=C2\C=C(CC(=O)O)c3cc(F)ccc32)cc1`, for which the inhibition entry in assay [6] is “inactive”. Further, the inhibition is 65% in assay [3] and 10% in assay [5]. Besides, the pEC50 with OVCAR-3 [2] was 3.65.

With `CSc1ccc(/C=C2/C(C)=C(CC(=O)O)c3cc(F)ccc32)cc1` [SULINDAC SULFIDE], in the assay with MDA-MB-231, the pEC50 was 3.68. Besides, the “growth inhibition (GI)” value with OVCAR-3 [7] is “inactive”.

On to `O=C(O)CC1=C/C(=C\c2ccc(-c3ccccc3)cc2)c2ccc(F)cc21`, for which the inhibition entry in assay [6] is “inactive”. Also, the values for the inhibition in [3] and in [5] were 75% and 1%, respectively. Further, the pEC50 was 3.85 with MDA-MB-231 and 3.88 in the assay on OVCAR-3 [2]. Also, the pIC50 in assay [8] was under 5.40; in [4], 6.24.

`CC(C)(C(=O)O)C1=C/C(=C\c2ccc(-c3ccccc3)cc2)c2ccc(F)cc21`: the inhibition in assay [3] was 58%. This compound also had a pIC50 in assay [4] of 5.66.

In the case of `CCOC(=O)C(C)(C)C1=C/C(=C\c2ccc3c(c2)Cc2ccccc2-3)c2ccc(F)cc21`, the inhibition in assay [3] was 34%; in assay [5], 18%.

With `CS(=O)(=O)c1ccc(-c2cccc(/C=C3\C=C(CC(=O)O)c4cc(F)ccc43)n2)cc1`, the inhibition in assay [3] came to 13%; in assay [5], 54%.

Take `COc1ccc(-c2cccc(/C=C3\C=C(CC(=O)O)c4cc(F)ccc43)n2)cc1`: the inhibition in assay [3] was determined as 35%; in assay [5], 56%.

With `CCOC(=O)C(C)(C)C1=C/C(=C\c2cnc(-c3ccccc3)nc2C)c2ccc(F)cc21`, the inhibition in assay [3] was found to be 25%; in assay [5], 9%.

With `COc1ccc2c(c1)C(CC(=O)O)=C/C2=C\c1ccc(-c2ccccc2)cc1`, the inhibition is 38% in assay [3] and 2% in [5].

As to `O=C(O)CC1=C/C(=C\c2ccc(C(F)(F)F)cc2)c2ccc(F)cc21`, the results for the inhibition in [3] and in assay [5] were 81% and 60%, respectively.

As to `Cc1nc(-c2ccccc2)ncc1/C=C1\C=C(CC(=O)O)c2cc(F)ccc21`, the inhibition in assay [3] and in [5] was 19% throughout.

For the compound `O=C(O)CC1=C/C(=C\c2ccc(-c3ccc(C(F)(F)F)cc3)cc2)c2ccc(F)cc21`, the figures for the inhibition in assay [3] and in [5] were 31% and 15%, respectively.

For the compound `O=C(CC1=C/C(=C\c2ccc(-c3ccccc3)cc2)c2ccc(F)cc21)NS(=O)(=O)C(F)(F)F`, the results for the inhibition in assay [3] and in assay [5] were 99% and 15%, respectively.

Take `CSc1ccc(/C=C2\C=C(CC(=O)NS(=O)(=O)c3ccc(C(C)=O)cc3)c3cc(F)ccc32)cc1`: the inhibition in assay [3] worked out at 3.5%; in assay [5], 26%.

For `COC(=O)CC1=C/C(=C\c2ccc(SC)cc2)c2ccc(F)cc21`, the inhibition was 39% in assay [3] and 9% in assay [5].

For `O=C(O)CC1=C/C(=C\c2ccc3ccccc3c2)c2ccc(F)cc21`, the inhibition was 75% in [3] and 34% in assay [5].

For the compound `CSc1ccc(/C=C2\C=C(CC(=O)NS(=O)(=O)C(F)(F)F)c3cc(F)ccc32)cc1`, the inhibition in [3] is 65%; in [5], 15%. For the same compound, in the assay with MDA-MB-231, the negative logarithm of the EC50 (pEC50) was 3.67.

Regarding `CCOC(=O)C(C)(C)C1=C/C(=C\c2ccc(-c3ccccc3)c(F)c2)c2ccc(F)cc21`, the inhibition was determined as 40% in assay [3] and 15% in assay [5].

As to `CSc1ccc(/C=C2\C=C(CC(N)=O)c3cc(F)ccc32)cc1`, the inhibition in assay [3] stood at 21%; in assay [5], 5%.

In the case of `O=C(O)CC1=C/C(=C\c2ccccc2)c2ccc(F)cc21`, the inhibition in [3] was determined as 74%; in assay [5] it was 34%.

For `O=C(O)CC1=C/C(=C\c2ccc([S+]([O-])C(F)(F)F)cc2)c2ccc(F)cc21` (configuration not stated), the inhibition in assay [3] is 51%; in assay [5], 15%.

In the case of `CSc1ccc(/C=C2\C=C(CC(=O)NS(=O)(=O)c3ccccc3C)c3cc(F)ccc32)cc1`, the results for the inhibition in assay [3] and in assay [5] were 60% and 36%, respectively.

In general, inhibition refers to the change of the read-out against control, counted positive when it falls. Broadly, the pEC50 is the negative decadic logarithm of the EC50, by convention in mol/L. Low readings indicate a high EC50, high ones a low EC50. A word on the pIC50: it is the negative decadic logarithm of the IC50, by convention in mol/L.
